Measurements from ChEMBL document CHEMBL1122417, “Synthesis of 3-hydroxy-3-cyclohexylbutyric acid derivatives. 1. Cyclic homologues of 3-hydroxy-3-methylglutaric acid” (1983).

Key:
Type in all cases: functional
[1] = organism: Rattus norvegicus; assay: Percent inhibition of [14C]acetate incorporation into cholesterol, after incubation with rat liver slices, at a concentration of 0.005 M
In short: (§1)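 Rat liver slices (250 mg) were incubated with and without compound in 4 mL Krebs-Ringer bicarbonate buffer, pH 7.4, containing 4 mM [2-14C]acetate and flushed with 95% O2-5% CO2. 14C incorporation into CO2, long-chain fatty acids and cholesterol was measured and compared against incubations without compound. Values are arithmetic means of three determinations.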

[2] = organism: Rattus norvegicus; assay: Percent inhibition of [14C]acetate incorporation into CO2, after incubation with rat liver slices at a concentration of 0.005 M; in short: as §1
[3] = organism: Rattus norvegicus; assay: Percent inhibition of [14C]acetate incorporation into long-chain fatty acids, after incubation with rat liver slices, at a concentration of 0.005 M; in short: as §1
[4] = organism: Rattus norvegicus; assay: Percent inhibition of [14C]acetate incorporation into long-chain fatty acids, after incubation with rat liver slices, at a concentration of 0.0005 M; in short: as §1
[5] = organism: Rattus norvegicus; assay: Percent inhibition of [14C]acetate incorporation into cholesterol, after incubation with rat liver slices, at a concentration of 0.0005 M; in short: as §1
[6] = organism: Rattus norvegicus; assay: Percent inhibition of [14C]-acetate incorporation into CO2, after incubation with rat liver slices at a concentration of 0.0005 M; in short: as §1

Row | SMILES | Inhibition [1] [%] | Inhibition [2] [%] | Inhibition [3] [%] | Inhibition [4] [%] | Inhibition [5] [%] | Inhibition [6] [%]
1 | CC1(CC(=O)O)OC(=O)[C@@H]2CCCC[C@H]21 (some centres undefined) | 42 | 37 | 67 | – | – | –
2 | CC1(CC(=O)O)OC(=O)[C@H]2CCCC[C@H]21 (some centres undefined) | 30 | 23 | 34 | – | – | –
3 | CC1(CC(=O)O)OC(=O)c2ccccc21 (centres undefined) | 48 | <10 | 54 | – | – | –
4 | CCC1(C)OC(=O)c2ccccc21 (centres undefined) | 99 | 86 | 99 | 29 | 22 | <10
5 | CC(O)(CC(=O)O)CC(=O)O [MEGLUTOL] | 12 | <10 | <10 | – | – | –
6 | CCC1(C)OC(=O)C2=C1CCCC2 (centres undefined) | 81 | 63 | 81 | – | – | –
7 | CC1(CC(=O)O)OC(=O)C2=C1CCCC2 (centres undefined) | 63 | 45 | 83 | – | – | –
